According to ChEMBL document CHEMBL1151895, “Discovery, synthesis, and biological evaluation of piperidinol analogs with anti-tuberculosis activity” (Bioorg Med Chem, 2009):
In brackets after ≈: the same amount, converted by molar mass.

Legend:
[1] = Therapeutic index, CC50 for african green monkey Vero cells to MIC for Mycobacterium tuberculosis H37Rv; type: cell-based
[2] = test system: Mycobacterium tuberculosis; test: Antimicrobial activity against Mycobacterium tuberculosis H37Rv after 9 to 12 days by CLSI microbroth dilution technique; type: functional
In short: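 M. tuberculosis H37Rv grown in Middlebrook 7H9 with 10% OADC to OD600 0.4–0.6, frozen in aliquots of known CFU/mL. Compounds serially diluted in DMSO, added to 7H9 medium; 2×10^4 bacteria per well. Incubated at 37 °C for […]. MIC90 read visually as concentration inhibiting 90% of growth. Isoniazid control run in each experiment.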

[3] = Cytotoxicity against african green monkey Vero cells after 72 hrs by alamar blue assay; type: cell-based; settings: chlorocebus sabaeus, read-out: LD50
In short: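 Vero cells grown in phenol-free L15 medium with glutamine, penicillin-streptomycin and 10% bovine calf serum at 37°C. Compounds tested by microplate dilution for 72 h at 37°C. alamarBlue then added and plates incubated overnight at 37°C. Drug LD50 determined.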

Mus musculus = test: Toxicity in mouse assessed as death at 50 to 100 mg/kg; type: organism-based; parameters: dose 50-100 mg/kg; settings: in vivo

SMILES | selectivity ratio [1] | MIC [2] | CC50 at 72 h [3] | Activity (Mus musculus)
O[C@H](COc1ccccc1)CN1CCC(O)(c2ccc(Cl)c(C(F)(F)F)c2)CC1 | 4.2 | 8.3 µg/mL (≈ 19.3 µM) | 34.9 µg/mL (≈ 81.2 µM) | –
O[C@@H](COc1ccccc1)CN1CCC(O)(c2ccc(Cl)c(C(F)(F)F)c2)CC1 | 1.5 | 18.8 µg/mL (≈ 43.7 µM) | 27.7 µg/mL (≈ 64.4 µM) | –
OC(COc1ccc(Cl)cc1)CN1CCC(O)(c2ccc(Cl)c(C(F)(F)F)c2)CC1 (racemic) | 11.9 | 1.5 µg/mL (≈ 3.23 µM) | 17.9 µg/mL (≈ 38.6 µM) | –
O[C@H](CSc1ccccc1)CN1CCC(O)(c2ccc(Cl)c(C(F)(F)F)c2)CC1 | 6.8 | 5.2 µg/mL (≈ 11.7 µM) | 35.7 µg/mL (≈ 80.1 µM) | –
O[C@@H](COc1ccc(OC(F)(F)F)cc1)CN1CCC(O)(c2ccc(Cl)c(C(F)(F)F)c2)CC1 | 4.9 | 3.6 µg/mL (≈ 7.01 µM) | 17.7 µg/mL (≈ 34.4 µM) | –
O[C@@H](COc1ccc(F)cc1)CN1CCC(O)(c2ccc(Cl)c(C(F)(F)F)c2)CC1 | 2 | 10.4 µg/mL (≈ 23.2 µM) | 20.8 µg/mL (≈ 46.4 µM) | –
O[C@@H](COc1ccc(Cl)cc1)CN1CCC(O)(c2ccccc2)CC1 | – | 100 µg/mL (≈ 276 µM) | – | –
Cc1cccc(C)c1OC[C@@H](O)CN1CCC(O)(c2ccc(Cl)c(C(F)(F)F)c2)CC1 | 4.1 | 4.7 µg/mL (≈ 10.3 µM) | 19 µg/mL (≈ 41.5 µM) | –
O[C@H](COc1ccc(OC(F)(F)F)cc1)CN1CCC(O)(c2ccc(Cl)c(C(F)(F)F)c2)CC1 | 2.4 | 7.3 µg/mL (≈ 14.2 µM) | 17.6 µg/mL (≈ 34.3 µM) | –
Cc1cccc(C)c1OC[C@H](O)CN1CCC(O)(c2ccc(Cl)c(C(F)(F)F)c2)CC1 | 3.3 | 5.9 µg/mL (≈ 12.9 µM) | 19.3 µg/mL (≈ 42.1 µM) | –
N#CC1(c2ccccc2)CCN(C[C@@H](O)COc2ccc(Cl)cc2)CC1 | – | 25 µg/mL (≈ 67.4 µM) | – | –
O[C@H](COc1ccc(Cl)c(Cl)c1)CN1CCC(O)(c2ccc(Cl)c(C(F)(F)F)c2)CC1 | 2.6 | 7.3 µg/mL (≈ 14.6 µM) | 18.7 µg/mL (≈ 37.5 µM) | –
OC(COc1ccccc1)CN1CCC(O)(c2ccc(Cl)c(C(F)(F)F)c2)CC1 (racemic) | 1.9 | 10.4 µg/mL (≈ 24.2 µM) | 19.5 µg/mL (≈ 45.4 µM) | –
O[C@H](COc1ccc(C(F)(F)F)cc1)CN1CCC(O)(c2ccc(Cl)c(C(F)(F)F)c2)CC1 | 11 | 1.7 µg/mL (≈ 3.41 µM) | 18.7 µg/mL (≈ 37.6 µM) | –
O[C@@H](COc1ccc(Cl)cc1)CN1CCC(O)(c2cccc(C(F)(F)F)c2)CC1 | – | 25 µg/mL (≈ 58.2 µM) | – | –
O[C@@H](COc1ccc(Cl)cc1)CN1CCC(O)(c2ccc(Cl)c(C(F)(F)F)c2)CC1 | 13.3 | 1.4 µg/mL (≈ 3.02 µM) | 18.2 µg/mL (≈ 39.2 µM) | Toxic
O[C@@H](COc1ccc(Cl)cc1)CN1CCC(O)(c2ccc(Cl)cc2)CC1 | – | 25 µg/mL (≈ 63.1 µM) | – | –
O[C@@H](COc1ccc(Cl)c(Cl)c1)CN1CCC(O)(c2ccc(Cl)c(C(F)(F)F)c2)CC1 | 5.8 | 3.1 µg/mL (≈ 6.22 µM) | 18 µg/mL (≈ 36.1 µM) | –
O[C@H](COc1ccc(Cl)cc1)CN1CCC(O)(c2ccc(Cl)c(C(F)(F)F)c2)CC1 | 4.7 | 3.8 µg/mL (≈ 8.18 µM) | 17.9 µg/mL (≈ 38.6 µM) | –
O[C@H](COc1ccc(F)cc1)CN1CCC(O)(c2ccc(Cl)c(C(F)(F)F)c2)CC1 | 6.6 | 3.9 µg/mL (≈ 8.71 µM) | 25.8 µg/mL (≈ 57.6 µM) | –
O[C@@H](COc1ccc(C(F)(F)F)cc1)CN1CCC(O)(c2ccc(Cl)c(C(F)(F)F)c2)CC1 | 3.5 | 5.2 µg/mL (≈ 10.4 µM) | 18.3 µg/mL (≈ 36.8 µM) | –
O[C@@H](COc1ccc(Cl)cc1)CN1CC=C(c2ccc(Cl)cc2)CC1 | – | > 200 µg/mL | – | –
O[C@@H](CSc1ccccc1)CN1CCC(O)(c2ccc(Cl)c(C(F)(F)F)c2)CC1 | 4.4 | 8.3 µg/mL (≈ 18.6 µM) | 37.1 µg/mL (≈ 83.2 µM) | –
